By IC50 is commonly meant the concentration that gives 50% inhibition.

In brackets after ≈: the same amount, converted by molar mass. Read-outs that look alike come from different tables or passages of the source.

This is an account of results in paper PMC5159300 (Cell chemical biology, 2016).

For one data set, the system named is C. albicans (SC5314). As to the kind of experiment: C. albicans growth in media with glucose or glycerol as carbon source. Format: cell-based, Candida albicans. In short, it runs like this: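 Growth compared in synthetic medium of yeast nitrogen base with complete amino acid supplement, containing either 2% glucose or 2% glycerol as carbon source. Data pooled from two independent experiments.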

Data set [1] has as its target cytochrome bc1 (Candida albicans, UniProt P0C8L0). Description: Cytochrome bc1 enzymatic activity in purified C. albicans mitochondria. Format: biochemical. To be noted: for Extent of inhibition of C. albicans cytochrome bc1 activity: maximal effect.
A short description of a further data set: Plasma stability. The data set is classed as in vitro ADME, human.
The subject of another data set is S. cerevisiae (BY4741). The data set is classed as cell-based.
For data set [2], the target named is T1, human cytochrome bc1 (Homo sapiens, UniProt P00156). To be noted: human IC50 versus C. albicans homolog IC50.
The next data set in a line: Solubility limit. Format: physicochemical.
Data set [3] in a line: Mouse liver microsome stability. Format: in vitro ADME. To be noted: 15 minute incubation at 37 C. For orientation: Liver microsomes are vesicles of endoplasmic reticulum, rich in cytochrome P450 enzymes.
Data set [4] has as its target cytochrome bc1 (Saccharomyces cerevisiae, UniProt P00163). Description: Cytochrome bc1 enzymatic activity in purified yeast mitochondria. Format: biochemical. To be noted: read-out: IC50 cytochrome bc1 inhibition; S. cerevisiae mitochondria, wild type.
The subject of a further data set is C. albicans CaCi-2. The data set is classed as cell-based, Candida albicans. To be noted: in the presence of fluconazole; SAR statement.
The test system of a further data set is Aspgerillus terreus. As to the kind of experiment: Single-agent growth inhibition of Aspgerillus terreus. Format: cell-based. The following applies: enhanced under respiratory growth conditions.
Data set [5] deals with C. albicans SC5314. As to the kind of experiment: Clonogenic survival in liquid culture. The data set is classed as cell-based, Candida albicans. The following applies: for Effect on growth and viability as single agent: 32 mg/L fluconazole alone or 10 μM Inz-5 alone.
The subject of the next data set is Scedosporium prolificans. Description: Single-agent growth inhibition of Scedosporium prolificans. Format: cell-based. The following applies: enhanced under respiratory growth conditions.
The test system of data set [6] is C. albicans SC5314. Description: Diffusion halo assay on agar plates with various carbon sources. The data set is classed as cell-based, Candida albicans. To be noted: 10 μg disc. In short, it runs like this: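 SC5314 cells were spread on agar plates with different carbon sources. These included 80% fetal bovine serum as nutrient source (~0.1-0.2% glucose), high (2%) glucose, galactose and non-fermentable sources. A filter disc carried 10 μg test compound in DMSO or DMSO alone. The zone of growth inhibition was scored.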

The next data set relates to Rhizopus oryzae. As to the kind of experiment: Single-agent growth inhibition of Rhizopus oryzae. Format: cell-based. To be noted: enhanced under respiratory growth conditions.
Data set [7] deals with C. albicans wild-type (SC5314). Description: Emergence of fluconazole-resistant colonies on agar plates. The data set is classed as cell-based, Candida albicans.
The subject of a further data set is C. albicans. Description: Co-culture of C. albicans with mouse bone-marrow-derived macrophages. The data set is classed as cell-based, Candida albicans. The following applies: 5 μM.
In the next data set the test system is HepG2 cells. Description: Mammalian cell respiration toxicity. The following applies: Homo sapiens, HepG2, read-out: IC50 toxicity to respiring HepG2 cells. Format: cell-based. Summed up: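 HepG2 cells were passaged in high-glucose DMEM, washed and resuspended in glucose-free DMEM with 10 mM galactose to force respiration, then seeded at 10,000 cells/well. After 72 hr with test compound, cellular ATP was measured by luminescent assay (reagent at 1:5 dilution) as a proxy for growth. IC50 was averaged from at least 2 independent experiments.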

In the next data set the test system is malarial cytochrome B. The following applies: ref Hughes et al., 1998; cited from earlier work.
In data set [8] the target is T1, human cytochrome bc1. Description: biochemical.
Data set [9] has as its system C. albicans CaCi-2 and rip1Δ/Δ. Description: Mouse systemic infection. The data set is classed as in vivo, Balb/C mice. To be noted: low inoculum of CaCi-2 or rip1Δ/Δ; fluconazole 24 mg/kg IP for 3 days.
[10] abbreviates: media containing glycerol as the sole carbon source.

Sequence of cytochrome bc1 (Candida albicans, UniProt P0C8L0) (P0C8L0 whole entry): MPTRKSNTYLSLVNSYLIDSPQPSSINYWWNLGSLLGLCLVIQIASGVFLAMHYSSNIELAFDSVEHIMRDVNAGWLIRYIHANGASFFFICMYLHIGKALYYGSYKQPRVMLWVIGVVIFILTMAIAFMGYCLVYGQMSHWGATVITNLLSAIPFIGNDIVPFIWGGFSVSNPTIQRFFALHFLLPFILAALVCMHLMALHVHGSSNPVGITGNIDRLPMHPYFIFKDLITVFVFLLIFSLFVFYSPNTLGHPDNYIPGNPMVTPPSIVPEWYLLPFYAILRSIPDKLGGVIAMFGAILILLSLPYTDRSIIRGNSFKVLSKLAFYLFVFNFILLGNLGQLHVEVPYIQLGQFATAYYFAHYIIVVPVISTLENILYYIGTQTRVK

`COC(=O)Cn1nc(-c2ccccc2)c2ccccc21` [Inz-1]: the “Growth inhibition” value was “only mildly slowing growth” in the data set on C. albicans (SC5314) (glucose media), “potently inhibited growth” with C. albicans (SC5314) (setting [10]), “only mildly slowing growth” in the data set on S. cerevisiae (BY4741) (glucose media) and “potently inhibited growth” in the data set on S. cerevisiae (BY4741) (setting [10]). Moreover, the “Extent of inhibition of C. albicans cytochrome bc1 activity” value at cytochrome bc1 [1] was “significant residual activity”. For the same molecule, the “Plasma stability” value in “Plasma stability” (incubation of 1 hour at 37 C in human plasma) is reported as “fully degraded”. Moreover, the “Resistance conferred by L275S mutation” value in the data set with S. cerevisiae (BY4741) (cytochrome B L275S mutant) is “confer resistance”. For the same molecule, the “Resistance conferred by P270L mutation” value in the data set on S. cerevisiae (BY4741) (cytochrome B P270L mutant) is recorded as “confer resistance”. Moreover, the “Resistance conferred by G143A mutation” value with S. cerevisiae (BY4741) (yeast cytochrome B G143A mutant, respiratory growth) is reported as “strong resistance”. Also, on human cytochrome bc1 [2], the “Fold higher IC50 for human than for C. albicans cytochrome bc1” value was determined as 5.6 fold. The molecule further displayed a Solubility limit in the data set “Solubility limit” of 32 µM (≈ 8.52 µg/mL). Moreover, the “Compound remaining in mouse liver microsomes” value in [3] was below 1%. In addition, at cytochrome bc1 [4], the IC50 turned out to be 2500 nM.

Take `COC(=O)Cn1nc(-c2cc(C(F)(F)F)ccc2F)c2ccccc21` [Inz-2]: the “Potency against the fungal enzyme” value on cytochrome bc1 [1] (compared with Inz-1) is on record as “significant enhancement of potency”.

For the molecule `COC(=O)Cn1nc(-c2ccccc2)c2cccc(C)c21` [Inz-3], in the data set on C. albicans CaCi-2, the “Activity against Candida proliferation” value was “beneficial to both the activity and the selectivity”.

On to `Cc1cccc2c(-c3cc(C(F)(F)F)ccc3F)nn(Cc3nnn(C)n3)c12` [Inz-5], for which, at cytochrome bc1 [1], the “Extent of inhibition of C. albicans cytochrome bc1 activity” value is “complete inhibition”. Besides, the “Growth inhibition as a single agent” value in the data set on Aspgerillus terreus, in the data set on Scedosporium prolificans and with Rhizopus oryzae was “promising growth inhibition” in each case. The “Reduction of the number of viable colonies” value in the data set with C. albicans SC5314 [5] (10 μM Inz-5 in combination with 32 mg/L fluconazole) came to 97%. Further, the “Effect on growth and viability as single agent” value in the data set with C. albicans SC5314 [5] is “partially slowed growth”. Further, the “Plasma stability” value in the data set “Plasma stability” (3 hours of incubation in human serum) is on record as “fully recovered”. Further, the “Growth inhibition in halo assay” value in the data set on C. albicans SC5314 [6] (80% fetal bovine serum as the nutrient source) was “slight growth inhibition”; in the data set with C. albicans SC5314 [6] (amino acids, lactate, or acetate as the carbon source), “potent and profound growth inhibition”; in the data set on C. albicans SC5314 [6] (galactose), “moderate growth inhibition”; in the data set on C. albicans SC5314 [6] (high glucose), “very little growth inhibition”. For the same molecule, the “Compound remaining in mouse liver microsomes” value in data set [3] is 19.5%. The “Effect on colonies” value in [7] (10 μM Inz-5 alone) is “reduced colony size, but no reduction in the total number of colonies”. The “Effect on emergence of resistant colonies” value in [7] (10 μM Inz-5 in combination with 64 mg/L fluconazole) is “completely abrogated the emergence of resistant colonies”. The “Activity against Candida proliferation” value in the data set with C. albicans CaCi-2 is recorded as “sub-micromolar activity”. Further, the “Fungal growth in the presence of macrophages” value with C. albicans (14-hour co-culture) was “sharply curtailed fungal growth”. In addition, in the data set on C. albicans (2 hours), the “Escape of C. albicans from macrophages” value is given as “remained trapped in the phagosome”.

For the molecule `Cn1nnc(Cn2nc(-c3ccccc3)c3ccccc32)n1` [Inz-34], the “Activity against Candida proliferation” value in the data set with C. albicans CaCi-2 is on record as “retained activity”.

For the molecule `c1ccc(-c2nn(Cc3cnccn3)c3ccccc23)cc1` [Inz-37], the “Activity against Candida proliferation” value with C. albicans CaCi-2 is on record as “retained activity”.

`O=C1C(O)=C([C@H]2CC[C@H](c3ccc(Cl)cc3)CC2)C(=O)c2ccccc21` [atovaquone]: the IC50 is 12700 nM in the data set with HepG2 cells and 1800 nM at human cytochrome bc1 [8]. Further, the “Potency against the malarial cytochrome B” value with malarial cytochrome B is on record as “low nanomolar potency”.

Take `OC(Cn1cncn1)(Cn1cncn1)c1ccc(F)cc1F` [fluconazole, reference compound]: the “Effect on growth and viability as single agent” value with C. albicans SC5314 [5] is on record as “slowed growth of the wild-type strain but did not cause a decrease in viability”. For the same molecule, the “Brain fungal burden” value in data set [9] is “eliminated brain colonization”. Further, the “Rate of emergence of resistant colonies” value in data set [7] (64 mg/L fluconazole alone) is ~ 0.5%.
